Test results published in ChEMBL document CHEMBL1129735, “High-affinity alpha-aminobutyric acid A/benzodiazepine ligands: synthesis and structure-activity relationship studies of a new series of tetracyclic imidazoquinoxalines” (J Med Chem, 1996).

Legend:
[1] = target: GABA-A receptor; anion channel; test: Displacement of [3H]flunitrazepam from GABA-A benzodiazepine receptor of rat cortical membranes; format: cell membranes, Membrane
[2] = target: GABA-A receptor; anion channel (Rattus norvegicus) (UniProt O09028+P15431+P18506+P18508+P19969+P20236+P23574+P23576+P28471+P28473+P30191+P62813+P63079+P63138+Q91ZM7+Q9ES14); test: Binding to GABA-A receptor complex relative to TBPS binding to picrotoxin convulsant site; format: functional
Summary of the method: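 Rat brain membranes ([…]) with 2 nM [35S]TBPS in 1 M NaCl, 10 mM Tris/HCl pH 7.4, 120 min at 24 °C; drugs added from methanol (≤0.2%, constant). Filtration read-out, nonspecific binding with 2 mM unlabeled TBPS.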

[3] = target: GABA-A receptor; alpha-1/beta-2/gamma-2 (Homo sapiens) (UniProt P14867+P47870+P18507); test: In vitro efficacy for GABA-A alpha-1-beta-2-gamma-2 subtype expressed in A293 cells in Cl- current assay; format: functional, cell-based; conditions: Rattus norvegicus; HEK293
Summary of the method: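 Stable A293 (human kidney) cells were transfected with α1, β2 and γ2 cDNAs and selected 2 weeks in 1 mg/mL G418; Northern-positive cells were used. Whole-cell patch clamp used a pipette solution of CsCl/EGTA/MgCl2/ATP/Hepes at pH 7.3 and an external normal saline at pH 7.2. GABA with or without drug was applied by U-tube for 10 s. Holding potential was -60 mV, room temperature.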

[4] = target: GABA A receptor alpha-6/beta-2/gamma-2 (Rattus norvegicus, UniProt P18508+P30191+P63138); test: Displacement of [3H]-Ro- 15-4513 from alpha-6 beta2 gamma2 subunits of Rat GABA-A receptor expressed in Sf-9 insect cell membranes
[5] = target: GABA A receptor alpha-6/beta-2/gamma-2 (Rattus norvegicus) (UniProt P18508+P30191+P63138); test: Displacement of [3H]-Ro- 15-4513 from alpha-6 beta2 gamma2 subunits of Rat GABA-A receptor expressed in Sf-9 insect cell membrane
Summary of the method: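 Sf-9 cells co-infected with baculoviruses for α6, β2 and γ2 subunits at an MOI of 3 pfu and harvested at 60 h. Membranes were made by homogenising in normal saline, then spun at 1000g and 40000g. Binding used 6 nM [3H]Ro 15-4513 with varying test ligand concentrations in normal saline, 60 min at 4 °C. Bound label was separated on glass-fibre filters and counted by scintillation.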

GABA A receptor alpha-6/beta-2/gamma-2, sequence (P18508 whole entry): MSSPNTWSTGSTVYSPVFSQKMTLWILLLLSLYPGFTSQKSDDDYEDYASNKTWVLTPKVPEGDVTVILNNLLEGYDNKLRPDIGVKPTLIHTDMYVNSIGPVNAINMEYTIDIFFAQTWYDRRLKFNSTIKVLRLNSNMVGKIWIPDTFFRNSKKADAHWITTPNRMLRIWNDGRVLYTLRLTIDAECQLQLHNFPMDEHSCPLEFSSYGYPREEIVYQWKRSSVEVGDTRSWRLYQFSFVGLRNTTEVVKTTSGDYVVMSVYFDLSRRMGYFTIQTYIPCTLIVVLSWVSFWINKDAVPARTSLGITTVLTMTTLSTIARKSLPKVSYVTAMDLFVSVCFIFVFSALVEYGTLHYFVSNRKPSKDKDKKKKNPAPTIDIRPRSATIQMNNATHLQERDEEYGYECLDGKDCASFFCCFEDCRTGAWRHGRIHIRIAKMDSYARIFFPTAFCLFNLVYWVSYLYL
GABA A receptor alpha-6/beta-2/gamma-2, sequence (P30191 whole entry): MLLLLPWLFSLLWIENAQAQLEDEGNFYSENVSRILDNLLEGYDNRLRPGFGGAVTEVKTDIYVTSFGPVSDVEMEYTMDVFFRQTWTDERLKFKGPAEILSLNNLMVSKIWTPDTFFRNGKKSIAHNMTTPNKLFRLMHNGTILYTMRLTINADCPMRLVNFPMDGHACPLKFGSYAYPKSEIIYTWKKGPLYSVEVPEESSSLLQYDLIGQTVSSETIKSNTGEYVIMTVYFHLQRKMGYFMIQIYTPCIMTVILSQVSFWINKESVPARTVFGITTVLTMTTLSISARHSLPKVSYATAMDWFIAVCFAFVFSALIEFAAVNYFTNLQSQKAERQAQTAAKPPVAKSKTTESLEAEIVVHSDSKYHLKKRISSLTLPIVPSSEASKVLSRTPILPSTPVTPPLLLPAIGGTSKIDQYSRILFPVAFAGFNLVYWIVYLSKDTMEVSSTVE
GABA A receptor alpha-6/beta-2/gamma-2, sequence (P63138 whole entry): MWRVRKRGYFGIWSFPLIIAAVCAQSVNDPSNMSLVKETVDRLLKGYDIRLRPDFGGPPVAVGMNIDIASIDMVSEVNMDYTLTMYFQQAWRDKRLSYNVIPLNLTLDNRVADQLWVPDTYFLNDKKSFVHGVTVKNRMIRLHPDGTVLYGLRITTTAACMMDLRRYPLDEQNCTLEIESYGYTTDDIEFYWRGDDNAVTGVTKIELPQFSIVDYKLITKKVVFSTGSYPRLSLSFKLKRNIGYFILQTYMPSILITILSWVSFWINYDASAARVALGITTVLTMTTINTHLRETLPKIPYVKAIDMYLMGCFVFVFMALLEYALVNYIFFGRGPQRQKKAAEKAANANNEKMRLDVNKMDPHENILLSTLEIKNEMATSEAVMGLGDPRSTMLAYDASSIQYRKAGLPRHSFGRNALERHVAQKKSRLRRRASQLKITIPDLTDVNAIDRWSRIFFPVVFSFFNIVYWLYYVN

In the case of `O=C1COc2cccc3c2N1Cc1c(-c2noc(C4CC4)n2)ncn1-3`, the Ki [1] is reported as 2 nM and the Ratio [2] is reported as 0.35.
For `O=C1CCC2c3c(-c4noc(C5CC5)n4)ncn3-c3ccccc3N12` (stereo unspecified), the Activity [3] was 0.29, the Ki [4] was 13.2 nM and the Ratio [2] was 1.15.
In the case of `CC1(C)CC(=O)N2Cc3c(-c4noc(C5CC5)n4)ncn3-c3cccc1c32`, the Ki [1] is reported as 9.9 nM, the Activity [3] is reported as 1.1 and the inhibition [5] is reported as 35%. The Ki [4] was greater than 589 nM and the Ratio [2] was 0.75.
With `CN1Cc2cccc3c2N(Cc2c(-c4noc(C5CC5)n4)ncn2-3)C1=O` the Ki [1] was 3.7 nM, the Activity [3] was 0.5 and the inhibition [5] was 16.3%. It also gave a Ki [4] greater than 589 nM and a Ratio [2] of 0.08.
With `O=C1CCc2cccc3c2N1Cc1c(-c2noc(C4CC4)n2)ncn1-3` the Ki [1] was 2.6 nM, the Activity [3] was 0.07 and the inhibition [5] was 0%. The Ki [4] was greater than 589 nM and the Ratio [2] was 0.09.
`CC(C)N1Cc2cccc3c2N(Cc2c(-c4noc(C5CC5)n4)ncn2-3)C1=O` gave a Ki [1] of 1.2 nM, an Activity [3] of 0.65 and an inhibition [5] of 20.9%. It also gave a Ki [4] greater than 589 nM and a Ratio [2] of 0.41.
`O=C1CC(c2ccccc2)c2cccc3c2N1Cc1c(-c2noc(C4CC4)n2)ncn1-3` (stereo unspecified) showed a Ki [1] of 25 nM, an Activity [3] of 0.88 and an inhibition [5] of 13.6%. For the same molecule, the Ki [4] was greater than 589 nM and the Ratio [2] was 0.88.
For `COn1c(=O)n2c3c(cccc31)-n1cnc(-c3noc(C4CC4)n3)c1C2`, the Ki [1] was 7.3 nM, the Activity [3] was 0.73 and the inhibition [5] was 36.4%. It also gave a Ki [4] greater than 589 nM and a Ratio [2] of 0.68.
Molecule `CN1C(=O)CN=C(c2ccccc2)c2cc(Cl)ccc21` [DIAZEPAM] has an Activity [3] of 1.
Work on `CN(C)C(=O)N1Cc2c(-c3noc(C4CC4)n3)ncn2-c2ccccc21` [PNU-91571] yielded an Activity [3] of 0.68, a Ki [4] of 13.2 nM and a Ratio [2] of 0.69.
`O=C1CNc2cccc3c2N1Cc1c(-c2noc(C4CC4)n2)ncn1-3` gave a Ki [1] of 19 nM, an Activity [3] of 0.39 and an inhibition [5] of 14.7%. For the same molecule, the Ki [4] was greater than 589 nM and the Ratio [2] was 0.58.
`O=C1OCc2cccc3c2N1Cc1c(-c2noc(C4CC4)n2)ncn1-3` gave a Ki [1] of 21 nM, an Activity [3] of 0.35 and an inhibition [5] of 14.3%. It also gave a Ki [4] greater than 589 nM and a Ratio [2] of 0.52.
In the case of `CC(C)(C)OC(=O)N1CC(=O)N2Cc3c(-c4noc(C5CC5)n4)ncn3-c3cccc1c32`, the Ki [1] is reported as 579 nM, the Activity [3] is reported as 0.6 and the inhibition [5] is reported as 13.5%. For the same molecule, the Ki [4] was greater than 589 nM and the Ratio [2] was 0.63.
`CC(C)n1c(=O)c2c(-c3noc(C4CC4)n3)ncn2c2ccccc21` [PANADIPLON] was tested, and the Activity [3] was 0.04 and the Ki [4] was 603 nM.
